Data from ChEMBL document CHEMBL3792382, “Synthesis of new secretory phospholipase A2-inhibitory indole containing isoxazole derivatives as anti-inflammatory and anticancer agents” (Eur J Med Chem, 2016).

Columns and labels:
[1] = Inhibition of human type 2A secretory PLA2 using diheptanoyl thio-PC as substrate after 15 mins by ELISA
Outline: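 Type IIA sPLA2 from a commercial kit was incubated with inhibitor and diheptanoyl thio-PC substrate for 15 min. DTNB was then added and the thiol released by hydrolysis was read at 415 nm. Control wells held no inhibitor. % inhibition = (A control − A test)/A control × 100, and IC50 was taken from the dose-response; ursolic acid served as positive control.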

[2] = Partition coefficient, logP of the compound; assay type: physicochemical; conditions: octanol/water
Rattus norvegicus [3] = test: Antiinflammatory activity against carrageenan-induced paw edema in Wistar albino rat model at 10 mg/kg, po administered 1 hr prior to carrageenan-challenge measured at 3rd hr by plethysmometer; assay type: functional
Outline: (§1)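 Rats were dosed orally 1 h before subplantar injection of 0.1 ml 1% λ-carrageenan in saline into the left hind paw, with saline in the right paw. Vehicle controls received saline 1 ml/kg p.o.; ursolic acid served as positive control. Paw volume was read by mercury plethysmometer before injection and at 1, 2, 3, 4 and 6 h. Results are % edema inhibition versus vehicle, mean ± SEM, n = 3-6, one-way ANOVA.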

Rattus norvegicus [4] = test: Antiinflammatory activity against carrageenan-induced paw edema in Wistar albino rat model at 10 mg/kg, po administered 1 hr prior to carrageenan-challenge measured at 4th hr by plethysmometer; assay type: functional; outline: as §1
MCF7 = test: Antiproliferative activity against human MCF7 cells after 48 hrs by MTT assay; assay type: functional, cell-based; conditions: MCF7, 48 h
Outline: (§2)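 Cells were grown in RPMI with 10% FCS, penicillin and streptomycin at 37 °C in humidified CO2. They were exposed to a range of concentrations for 48 h, then given MTT for 2 h at 37 °C. Formazan was dissolved in DMSO and absorbance read at 570 nm (reference 620 nm). IC50 was derived from the readings, with doxorubicin as positive control.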

[5] = Antiproliferative activity against human DU145 cells after 48 hrs by MTT assay; assay type: functional, cell-based; conditions: DU-145, 48 h; outline: as §2

COc1ccc(-c2cc(CNCc3c[nH]c4ccccc34)on2)cc1
IC50 [1]: 18.2 µM | logP [2]: 3.5

Cc1ccc2[nH]cc(CNCc3cc(-c4ccc(F)c(C(F)(F)F)c4)no3)c2c1
IC50 [1]: 10.2 µM | inhibition in vivo at 10 mg/kg (Rattus norvegicus [3]): 75.7% | inhibition in vivo at 10 mg/kg (Rattus norvegicus [4]): 76.5% | IC50 (MCF7): 10 µM | IC50 [5]: 14.2 µM | logP [2]: 4.85

Fc1ccc(-c2cc(CNCc3c[nH]c4ccccc34)on2)cc1C(F)(F)F
IC50 [1]: 21.5 µM | logP [2]: 4.43

COc1ccc(-c2cc(CNCc3c[nH]c4ccc(C)cc34)on2)cc1
IC50 [1]: 24.6 µM | logP [2]: 3.92

Cc1ccc(-c2cc(CNCc3c[nH]c4ccc(C)cc34)on2)cc1
IC50 [1]: 21.6 µM | logP [2]: 4.33

COc1ccc(-c2cc(CNCc3c[nH]c4ccc(Br)cc34)on2)cc1
IC50 [1]: 32.6 µM | logP [2]: 4.28

O=[N+]([O-])c1ccc(-c2cc(CNCc3c[nH]c4ccccc34)on2)cc1
IC50 [1]: 25.6 µM | logP [2]: 3.4

Cc1ccc(-c2cc(CNCc3c[nH]c4ccccc34)on2)cc1
IC50 [1]: 22.7 µM | logP [2]: 3.89

C[C@H]1[C@H](C)CC[C@]2(C(=O)O)CC[C@]3(C)C(=CC[C@@H]4[C@@]5(C)CC[C@H](O)C(C)(C)[C@@H]5CC[C@]43C)[C@H]12 [URSOLIC ACID]
IC50 [1]: 12.6 µM | inhibition in vivo at 10 mg/kg (Rattus norvegicus [3]): 73% | inhibition in vivo at 10 mg/kg (Rattus norvegicus [4]): 75.2%

Cc1ccc2[nH]cc(CNCc3cc(-c4ccc([N+](=O)[O-])cc4)no3)c2c1
IC50 [1]: 19.4 µM | logP [2]: 3.83

O=[N+]([O-])c1ccc(-c2cc(CNCc3c[nH]c4ccc(Br)cc34)on2)cc1
IC50 [1]: 22.4 µM | logP [2]: 4.19

Brc1ccc2[nH]cc(CNCc3cc(-c4ccccc4)no3)c2c1
IC50 [1]: 32.5 µM | logP [2]: 4.23

Cc1ccc(-c2cc(CNCc3c[nH]c4ccc(Br)cc34)on2)cc1
IC50 [1]: 27.3 µM | logP [2]: 4.67

Fc1ccc(-c2cc(CNCc3c[nH]c4ccc(Br)cc34)on2)cc1C(F)(F)F
IC50 [1]: 17.2 µM | logP [2]: 5.21

COc1cccc2c1C(=O)c1c(O)c3c(c(O)c1C2=O)C[C@@](O)(C(=O)CO)C[C@@H]3O[C@H]1C[C@H](N)[C@H](O)[C@H](C)O1 [DOXORUBICIN]
IC50 [5]: 4.75 µM

Cc1ccc2[nH]cc(CNCc3cc(-c4ccccc4)no3)c2c1
IC50 [1]: 27.9 µM | logP [2]: 3.87

c1ccc(-c2cc(CNCc3c[nH]c4ccccc34)on2)cc1
IC50 [1]: 30.6 µM | logP [2]: 3.44
